Measurements taken from ChEMBL document CHEMBL3351676, “Polyyne hybrid compounds from Notopterygium incisum with peroxisome proliferator-activated receptor gamma agonistic effects” (J Nat Prod, 2014).
Active and inactive are the calls of the source. No cut-off for these calls is given here.

Legend:
[1] = molecular target: T1, Peroxisome proliferator-activated receptor gamma (Homo sapiens) (UniProt P37231); assay: Agonist activity at human PPARgamma expressed in HEK293 cells assessed as induction of receptor activation at 10 uM incubated for 18 hrs by luciferase reporter gene assay relative to untreated control; assay type: cell-based
T1 sequence (whole entry): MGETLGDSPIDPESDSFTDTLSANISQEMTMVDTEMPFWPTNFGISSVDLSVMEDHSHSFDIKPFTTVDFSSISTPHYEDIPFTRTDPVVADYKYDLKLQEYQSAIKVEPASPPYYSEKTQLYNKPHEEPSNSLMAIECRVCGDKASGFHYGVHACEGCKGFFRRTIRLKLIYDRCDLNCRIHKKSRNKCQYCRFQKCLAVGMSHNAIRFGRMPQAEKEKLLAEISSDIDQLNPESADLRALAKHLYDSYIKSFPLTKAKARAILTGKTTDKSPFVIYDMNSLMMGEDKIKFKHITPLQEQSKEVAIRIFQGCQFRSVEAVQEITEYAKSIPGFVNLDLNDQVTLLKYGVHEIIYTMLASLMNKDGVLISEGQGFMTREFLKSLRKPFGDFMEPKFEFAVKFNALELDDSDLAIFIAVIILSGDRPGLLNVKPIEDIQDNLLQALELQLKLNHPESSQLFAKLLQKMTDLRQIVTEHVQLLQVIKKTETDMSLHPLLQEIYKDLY
Outline: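 HEK-293 cells in DMEM with 10% FBS, transfected by calcium phosphate with human PPARγ1 plasmid, tk-PPREx3-luc reporter and pEGFP-N1. After 6 h, replated in phenol-red-free DMEM with charcoal-stripped FBS. Treated 18 h; DMSO ≤0.1% as solvent control. Firefly luciferase luminescence normalized to EGFP fluorescence per well.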

[2] = test system: RAW264.7; assay: Inhibition of LPS and IFNgamma-induced nitric oxide production in mouse RAW264.7 cells incubated for 16 hrs by Griess assay; assay type: functional, cell-based
Outline: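 RAW 264.7 macrophages stimulated with LPS plus IFN-γ to induce iNOS. Compounds dissolved in DMSO and diluted in PBS. Nitrite in supernatants measured by Griess assay against a sodium nitrite standard curve after 16 h. Activity expressed relative to LPS/IFN-γ/0.1% DMSO control; L-NMMA as positive control. Eight concentrations, at least three independent experiments, each in duplicate.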

In the case of `C=C[C@@H](O)C#CC#C[C@H](/C=C\CCCCCCC)O[C@]1(C)CC[C@@H](O)[C@]2(C)CC[C@H](C(C)C)[C@H](O)[C@H]21`, the Activity [1] is reported as “inactive” and the inhibition [2] is reported as “inactive”.
In the case of `C=C[C@H](C#CC#C[C@@H](O)/C=C\CCCCCCC)O[C@]1(C)CC[C@@H](O)[C@]2(C)CC[C@@H](C(C)C)[C@@H](O)[C@H]21`, the inhibition [2] is reported as “inactive”.
For `C=C[C@@H](O)C#CC#C[C@H](/C=C\CCCCCCC)O[C@]1(C)CC[C@@H](C(C)C)[C@@H](O)[C@@H]2[C@@](C)(O)CC[C@]21O`, the Activity [1] was “inactive” and the inhibition [2] was “inactive”.
In the case of `C=C[C@@H](O)C#CC#C[C@H](/C=C\CCCCCCC)O[C@]1(C)CC[C@@H](O)[C@]2(C)CC[C@@H](C(C)C)[C@@H](O)[C@H]21`, the Activity [1] is reported as “inactive” and the inhibition [2] is reported as “inactive”.
With `C=C[C@H](C#CC#C[C@@H](O)/C=C\CCCCCCC)O[C@]1(C)CCC[C@]2(C)CC[C@@H](C(C)(C)O)C[C@H]21` the inhibition [2] was “inactive”.
For `C=C[C@H](C#CC#C[C@@H](O)/C=C\CCCCCCC)O[C@]1(C)CC[C@@H](C(C)C)[C@@H](O)[C@@H]2[C@@](C)(O)CC[C@]21O`, the Activity [1] was “inactive” and the inhibition [2] was “inactive”.
In the case of `C=C[C@H]1OCc2cc3cc(OC)c(O)cc3c(C#C[C@@H](O)/C=C\CCCCCCC)c21`, the inhibition [2] is reported as “inactive”.
`C=C[C@@H](O)C#Cc1c2c(cc3cc(OC)c(O)cc13)CO[C@H]2/C=C\CCCCCCC` was tested, and the Activity [1] was “inactive” and the inhibition [2] was “inactive”.
In the case of `C=C[C@@H](O)C#CC#C[C@H](/C=C\CCCCCCC)O[C@]1(C)CCC[C@]2(C)CC[C@@H](C(C)(C)O)C[C@H]21`, the inhibition [2] is reported as “inactive”.
In the case of `C=C[C@H](C#CC#C[C@@H](O)/C=C\CCCCCCC)O[C@]1(C)CC[C@@H](O)[C@]2(C)CC[C@H](C(C)C)[C@H](O)[C@H]21`, the Activity [1] is reported as “inactive” and the inhibition [2] is reported as “inactive”.
